Screening results: PubChem, Sanford-Burnham Center for Chemical Genomics
PMI act satM6P: human PMI activators, high substrate, primary screen, biochemical, fluorescence intensity, near-saturating mannose 6-phosphate; Mannose-6-phosphate isomerase (Homo sapiens), P34949; coupled PMI enzyme assay, resazurin fluorescence, 20 min; stronger effect = higher value; 1 = untreated enzyme, 0 = substrate-free blank; activation factor at 20 µM; hit rate 0.34% among 190,000; AID 1216, 2008;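 active = activation factor of 2 or more at 20 µM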
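Test system: human phosphomannose isomerase with PGI, G6PDH, diaphorase coupling enzymes / Doses: 20 µM compound, 1% DMSO / Times: enzyme reaction with compound 20 min at room temperature / Measured by: Diaphorase-driven resazurin-to-resorufin fluorescence, excitation 544, emission 590 nm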
PMI activator: activators of human PMI, primary screen, biochemical, fluorescence intensity, near-Km mannose 6-phosphate | purified human PMI, coupled resazurin fluorescence, 20 min; stronger effect = higher value; 1 = vehicle control, 0 substrate-free wells | hit rate 0.005% among 190,000 | Mannose-6-phosphate isomerase (Homo sapiens), P34949 | activation factor at 20 µM;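 active = activation factor of 2 or more at 20 µM, relative to plate controls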
TNAP act hiacc: TNAP activators at high phosphate acceptor level, primary screen, biochemical, luminescence, uHTS | activation factor at 20 µM | purified TNAP, CDP-star luminescence, 1 M DEA, 30 min; stronger effect = higher value; 0 = EDTA background, 1 = DMSO-only activity | AID 1136, 2008 | 200,000 tested, under 10 active | Alkaline phosphatase, tissue-nonspecific isozyme (Homo sapiens), P05186;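 active = activation factor at least 2 at 20 µM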
Target sequence (P05186 whole entry, looked up): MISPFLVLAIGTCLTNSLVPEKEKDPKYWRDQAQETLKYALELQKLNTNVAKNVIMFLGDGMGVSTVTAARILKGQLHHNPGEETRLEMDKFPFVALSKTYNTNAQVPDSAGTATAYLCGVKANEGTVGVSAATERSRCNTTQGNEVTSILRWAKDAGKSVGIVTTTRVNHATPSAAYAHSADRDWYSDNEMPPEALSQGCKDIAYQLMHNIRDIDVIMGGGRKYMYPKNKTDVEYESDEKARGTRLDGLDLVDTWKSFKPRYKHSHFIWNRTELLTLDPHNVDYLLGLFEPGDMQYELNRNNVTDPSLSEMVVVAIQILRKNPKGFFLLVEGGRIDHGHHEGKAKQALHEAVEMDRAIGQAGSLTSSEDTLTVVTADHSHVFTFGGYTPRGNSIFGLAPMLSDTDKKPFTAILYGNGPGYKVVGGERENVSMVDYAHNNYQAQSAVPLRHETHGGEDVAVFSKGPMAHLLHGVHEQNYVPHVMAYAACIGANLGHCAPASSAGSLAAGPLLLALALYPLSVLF
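Control set: EDTA negative control, DMSO positive control / Assay system: human TNAP / Quantity: TNAP 1/800 final / Evaluation: TNAP activation factor scaled between EDTA and DMSO control wells / Measured by: luminescent substrate turnover signal / Compound dosing: one dose, 20 µM / Times: 30 min enzyme reaction at room temperature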
TNAP inh hiacc: human TNAP enzyme inhibitors, primary screen, biochemical, luminescent, high phosphate acceptor level, uHTS. hit rate 0.03% among 200,000. Alkaline phosphatase, tissue-nonspecific isozyme (Homo sapiens), P05186. inhibition, % at 20 µM. AID 1135, 2008. purified TNAP, CDP-star luminescence, 1 M DEA;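 active = over 50% inhibition of tissue-nonspecific alkaline phosphatase at 20 µM in the single-dose screen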;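 also: plate controls were DMSO wells for no effect and EDTA-quenched wells as full inhibition for full effect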
TNAP inh no acc: human TNAP enzyme inhibitors, primary screen, biochemical, luminescent, no phosphate acceptor, uHTS. Alkaline phosphatase, tissue-nonspecific isozyme (Homo sapiens), P05186. purified TNAP, CDP-star luminescence, 30 min. inhibition, % at 20 µM. hit rate 0.26% among 200,000. AID 1012, 2008;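 active = tissue-nonspecific alkaline phosphatase inhibition above about 50% at 20 µM in the single-dose screen, limit read from the data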;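 also: 0% = DMSO negative control and 100% = EDTA positive control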
* marks the source's active call; other numbers are inactive results. In the library only some 0.62% were active in any assay of this set; here they are far more common.

SMILES	PMI act satM6P	PMI activator	TNAP act hiacc	TNAP inh hiacc	TNAP inh no acc
COc1cccc(/C=N/NC(=O)c2cc(-c3cccn3C)n[nH]2)c1O	1.2	0.9	1	2	-157
Cc1ccc2c(c1)sc(C)[n+]2CCCS(=O)(=O)[O-]	0.9	0.9	1	-4	-10
O=C(COC(=O)c1cc(Cl)ccc1[N+](=O)[O-])NCc1ccc(Cl)cc1Cl	1	1	1.1	-5	8
COc1ccc(C=C2C(=O)c3ccccc3C2=O)cc1O	0.4	0.8	0.5	53*	-12
CCn1c(SCC(=O)Nc2sc3c(c2C#N)CCCC3)nnc1-c1ccncc1	1	1.1	0.2	77*	58*
O=C(N/N=C/c1ccccc1)c1cc(-c2ccc3c(c2)OCO3)n[nH]1	0.9	0.9	0.9	6	66*
Nc1ncnc2nc(SCC(=O)N3CCN(c4ccccc4)CC3)[nH]c12	1.1	1	1	1	62*
C=CCSc1n[nH]c(-c2ccc(OCCC)cc2)n1	0.8	0.9	1	-1	50*
N#C/C(=C\c1ccc(/C=C(/C#N)c2nn(CCO)c(N)c2C#N)cc1)c1nn(CCO)c(N)c1C#N	1.1	1	0.9	5	10
Cc1ccc(N2C(=O)CC(Nc3ccc(Cl)c(S(=O)(=O)N(C)C)c3)C2=O)c(C)c1 (centres undefined)	1	0.9	1	-5	-14
